The source made the active and inactive calls. The rule behind the calls is not given here.
Key:
[1] = tested on: Staphylococcus aureus; test: Antibacterial activity against Staphylococcus aureus ATCC 29213 after 16 to 20 hrs by broth microdilution method; assay type: functional
Summary of the method: (§1)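 Broth microdilution per CLSI. Bacteria grown 4-6 h (about 10⁸ CFU/mL), then diluted to about 10⁶ CFU/mL. Medium: Mueller-Hinton broth, except Luria-Bertani broth for E. coli. Compounds in sterile water, twofold series 256-0.5 µg/mL, mixed 1:1 with inoculum, 37 °C for 16-20 h. MIC is the lowest concentration without visible growth. Duplicate wells; experiment repeated at least twice.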

[2] = tested on: Enterococcus faecalis; test: Antibacterial activity against Enterococcus faecalis ATCC 29212 after 16 to 20 hrs by broth microdilution method; assay type: functional; summary of the method: as §1
[3] = tested on: Escherichia coli; test: Antibacterial activity against Escherichia coli ATCC 25922 after 16 to 20 hrs by broth microdilution method; assay type: functional; summary of the method: as §1
[4] = tested on: Salmonella enterica; test: Antibacterial activity against Salmonella enterica ATCC 13076 after 16 to 20 hrs by broth microdilution method; assay type: functional; summary of the method: as §1
[5] = Hemolytic activity in sheep RBC after 1 hr; assay type: ADME, cell-based, Ovis aries, Erythrocyte; conditions: sheep red blood cells (erythrocytes)
Summary of the method: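 Sheep red blood cells (150 µL suspension) mixed with 50 µL of compound dilutions (5120-10 µg/mL), 1 h at 37 °C, then centrifuged. Supernatant read at 540 nm. Percent hemolysis calculated relative to RBC-only control (0%) and 0.1% Triton X-100 (100%).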

[6] = tested on: Staphylococcus aureus; test: Antibacterial activity against methicillin-resistant Staphylococcus aureus clinical isolate 1105183 cono7 after 16 to 20 hrs by broth microdilution method; assay type: functional
Summary of the method: (§2)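 CLSI broth microdilution in Mueller-Hinton broth. A 4-6 h culture was diluted to about 10⁶ CFU/mL and mixed 1:1 with compound dilutions prepared at 256 to 0.5 µg/mL from aqueous stocks. Plates were incubated at 37 °C for 16-20 h and read visually for MIC. Each concentration was run in duplicate, and the experiment was repeated at least twice. Vancomycin and meropenem were comparators.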

[7] = tested on: Staphylococcus aureus; test: Antibacterial activity against methicillin-resistant Staphylococcus aureus clinical isolate 20130911034sau after 16 to 20 hrs by broth microdilution method; assay type: functional; summary of the method: as §2
[8] = tested on: Staphylococcus aureus; test: Antibacterial activity against methicillin-resistant Staphylococcus aureus clinical isolate 0831010 after 16 to 20 hrs by broth microdilution method; assay type: functional; summary of the method: as §2
[9] = tested on: Staphylococcus aureus; test: Antibacterial activity against methicillin-resistant Staphylococcus aureus clinical isolate 1104060 after 16 to 20 hrs by broth microdilution method; assay type: functional; summary of the method: as §2
[10] = tested on: Staphylococcus aureus; test: Antibacterial activity against methicillin-resistant Staphylococcus aureus clinical isolate 20131012632sau after 16 to 20 hrs by broth microdilution method; assay type: functional; summary of the method: as §2
[11] = tested on: Staphylococcus aureus; test: Antibacterial activity against methicillin-resistant Staphylococcus aureus clinical isolate 1207007 after 16 to 20 hrs by broth microdilution method; assay type: functional; summary of the method: as §2
[12] = tested on: Staphylococcus aureus; test: Antibacterial activity against methicillin-resistant Staphylococcus aureus clinical isolate 1-may after 16 to 20 hrs by broth microdilution method; assay type: functional; summary of the method: as §2
[13] = tested on: Staphylococcus aureus; test: Antibacterial activity against methicillin-resistant Staphylococcus aureus clinical isolate 0906202 after 16 to 20 hrs by broth microdilution method; assay type: functional; summary of the method: as §2
[14] = tested on: Staphylococcus aureus; test: Antibacterial activity against methicillin-resistant Staphylococcus aureus clinical isolate 1208143 after 16 to 20 hrs by broth microdilution method; assay type: functional; summary of the method: as §2
[15] = tested on: Klebsiella pneumoniae; test: Antibacterial activity against drug-resistant carbapenemase producing Klebsiella pneumoniae clinical isolate KP-14-8 after 16 to 20 hrs by broth microdilution method; assay type: functional; summary of the method: as §2
[16] = tested on: Klebsiella pneumoniae; test: Antibacterial activity against drug-resistant carbapenemase producing Klebsiella pneumoniae clinical isolate KP-13-45 after 16 to 20 hrs by broth microdilution method; assay type: functional; summary of the method: as §2
[17] = tested on: Klebsiella pneumoniae; test: Antibacterial activity against drug-resistant carbapenemase producing Klebsiella pneumoniae clinical isolate KP-14-3 after 16 to 20 hrs by broth microdilution method; assay type: functional; summary of the method: as §2
[18] = tested on: Klebsiella pneumoniae; test: Antibacterial activity against drug-resistant carbapenemase producing Klebsiella pneumoniae clinical isolate KP-14-1 after 16 to 20 hrs by broth microdilution method; assay type: functional; summary of the method: as §2
[19] = tested on: Klebsiella pneumoniae; test: Antibacterial activity against drug-resistant carbapenemase producing Klebsiella pneumoniae clinical isolate KP-14-4 after 16 to 20 hrs by broth microdilution method; assay type: functional; summary of the method: as §2
[20] = tested on: Klebsiella pneumoniae; test: Antibacterial activity against drug-resistant carbapenemase producing Klebsiella pneumoniae clinical isolate KP-13-54 after 16 to 20 hrs by broth microdilution method; assay type: functional; summary of the method: as §2
[21] = tested on: Klebsiella pneumoniae; test: Antibacterial activity against drug-resistant carbapenemase producing Klebsiella pneumoniae clinical isolate KP-14-2 after 16 to 20 hrs by broth microdilution method; assay type: functional; summary of the method: as §2
[22] = tested on: Klebsiella pneumoniae; test: Antibacterial activity against drug-resistant carbapenemase producing Klebsiella pneumoniae clinical isolate EC-13-23 after 16 to 20 hrs by broth microdilution method; assay type: functional; summary of the method: as §2
[23] = tested on: Klebsiella pneumoniae; test: Antibacterial activity against drug-resistant carbapenemase producing Klebsiella pneumoniae clinical isolate KP-14-5 after 16 to 20 hrs by broth microdilution method; assay type: functional; summary of the method: as §2
[24] = tested on: Klebsiella pneumoniae; test: Antibacterial activity against drug-resistant carbapenemase producing Klebsiella pneumoniae clinical isolate KP-13-55 after 16 to 20 hrs by broth microdilution method; assay type: functional; summary of the method: as §2
[25] = tested on: Klebsiella pneumoniae; test: Antibacterial activity against drug-resistant carbapenemase producing Klebsiella pneumoniae clinical isolate KP-14-45 after 16 to 20 hrs by broth microdilution method; assay type: functional; summary of the method: as §2
[26] = tested on: Klebsiella pneumoniae; test: Antibacterial activity against drug-resistant carbapenemase producing Klebsiella pneumoniae clinical isolate KP-14-18 after 16 to 20 hrs by broth microdilution method; assay type: functional; summary of the method: as §2
[27] = tested on: Escherichia coli; test: Antibacterial activity against drug-resistant NDM1 producing Escherichia coli clinical isolate EC-13-49 after 16 to 20 hrs by broth microdilution method; assay type: functional; summary of the method: as §2
[28] = tested on: Escherichia coli; test: Antibacterial activity against drug-resistant NDM1 producing Escherichia coli clinical isolate Ecl-14-58 after 16 to 20 hrs by broth microdilution method; assay type: functional; summary of the method: as §2
[29] = tested on: Escherichia coli; test: Antibacterial activity against drug-resistant NDM1 producing Escherichia coli clinical isolate KP-13-58 after 16 to 20 hrs by broth microdilution method; assay type: functional; summary of the method: as §2
[30] = tested on: Escherichia coli; test: Antibacterial activity against drug-resistant NDM1 producing Escherichia coli clinical isolate Ecl-13-62 after 16 to 20 hrs by broth microdilution method; assay type: functional; summary of the method: as §2
[31] = tested on: Escherichia coli; test: Antibacterial activity against drug-resistant NDM1 producing Escherichia coli clinical isolate EC-14-54 after 16 to 20 hrs by broth microdilution method; assay type: functional; summary of the method: as §2
[32] = tested on: Escherichia coli; test: Antibacterial activity against drug-resistant NDM1 producing Escherichia coli clinical isolate Ecl-14-59 after 16 to 20 hrs by broth microdilution method; assay type: functional; summary of the method: as §2
[33] = tested on: Escherichia coli; test: Antibacterial activity against drug-resistant NDM1 producing Escherichia coli clinical isolate EA-14-61 after 16 to 20 hrs by broth microdilution method; assay type: functional; summary of the method: as §2
[34] = tested on: Escherichia coli; test: Antibacterial activity against drug-resistant NDM1 producing Escherichia coli clinical isolate Ecl-14-56 after 16 to 20 hrs by broth microdilution method; assay type: functional; summary of the method: as §2
[35] = tested on: Escherichia coli; test: Antibacterial activity against drug-resistant NDM1 producing Escherichia coli clinical isolate 1460 after 16 to 20 hrs by broth microdilution method; assay type: functional; summary of the method: as §2
[36] = tested on: Escherichia coli; test: Antibacterial activity against drug-resistant NDM1 producing Escherichia coli clinical isolate SM-15-84 after 16 to 20 hrs by broth microdilution method; assay type: functional; summary of the method: as §2
[37] = tested on: Escherichia coli; test: Antibacterial activity against drug-resistant NDM1 producing Escherichia coli clinical isolate CF-15-61 after 16 to 20 hrs by broth microdilution method; assay type: functional; summary of the method: as §2
[38] = tested on: Escherichia coli; test: Antibacterial activity against drug-resistant NDM1 producing Escherichia coli clinical isolate CF-13-61 after 16 to 20 hrs by broth microdilution method; assay type: functional; summary of the method: as §2
[39] = tested on: Staphylococcus aureus; test: Induction of cytoplasmic membrane depolarization in Staphylococcus aureus ATCC 29213 at 10 to 20 ug/ml measured every 2 mins for 12 mins by DiSC35 dye-based fluorescence assay; assay type: functional, organism-based
Summary of the method: (§3)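 Mid-log cells (~10⁸ CFU/mL) were suspended in PBS (S. aureus) or HEPES/glucose/KCl with EDTA (E. coli). They were preloaded with DiSC3(5) for 30 min (S. aureus) or 40 min (E. coli), and baseline fluorescence was read for 8 min. Compound was added to 20 µg/mL final, and fluorescence (ex 622/em 670 nm) was read every 2 min for 12 min. Water served as control.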

[40] = tested on: Escherichia coli; test: Induction of cytoplasmic membrane depolarization in Escherichia coli ATCC 25922 at 10 to 20 ug/ml measured every 2 mins for 12 mins by DiSC35 dye-based fluorescence assay; assay type: functional, organism-based; summary of the method: as §3
[41] = tested on: Staphylococcus aureus; test: Induction of inner membrane permeabilization in Staphylococcus aureus ATCC 29213 at 10 to 20 ug/ml measured every 2 mins for 12 mins by propidium iodide staining-based fluorescence assay; assay type: functional, organism-based
Summary of the method: (§4)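 Mid-log cells (~10⁸ CFU/mL) were suspended in PBS (S. aureus) or HEPES/glucose/KCl (E. coli). They were preincubated with propidium iodide for 30 min (S. aureus) or 40 min (E. coli), and baseline fluorescence was read for 8 min. Compound was added to 20 µg/mL final, and fluorescence (ex 535/em 617 nm) was read every 2 min for 12 min.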

[42] = tested on: Escherichia coli; test: Induction of inner membrane permeabilization in Escherichia coli ATCC 25922 at 10 to 20 ug/ml measured every 2 mins for 12 mins by propidium iodide staining-based fluorescence assay; assay type: functional, organism-based; summary of the method: as §4

Compound: CCCCCCCC[N+](C)(C)CC(=O)Nc1ccc(C(=O)/C=C/c2ccccc2C(F)(F)F)cc1.[Cl-]
- MIC [1]: 2 µg/mL
- MIC [2]: 4 µg/mL
- MIC [3]: 8 µg/mL
- MIC [4]: 16 µg/mL
- HC50 at 1 h [5]: 136 µg/mL
- MIC [6]: 1 µg/mL
- MIC [7]: 0.5 µg/mL
- MIC [8]: 0.5 µg/mL
- MIC [9]: 16 µg/mL
- MIC [10]: 4 µg/mL
- MIC [11]: 2 µg/mL
- MIC [12]: 0.5 µg/mL
- MIC [13]: 1 µg/mL
- MIC [14]: 1 µg/mL
- MIC [15]: 8 µg/mL
- MIC [16]: 8 µg/mL
- MIC [17]: 8 µg/mL
- MIC [18]: > 128 µg/mL
- MIC [19]: 8 µg/mL
- MIC [20]: 4 µg/mL
- MIC [21]: > 128 µg/mL
- MIC [22]: 4 µg/mL
- MIC [23]: 8 µg/mL
- MIC [24]: 16 µg/mL
- MIC [25]: 8 µg/mL
- MIC [26]: 16 µg/mL
- MIC [27]: 8 µg/mL
- MIC [28]: 8 µg/mL
- MIC [29]: 1 µg/mL
- MIC [30]: 8 µg/mL
- MIC [31]: 16 µg/mL
- MIC [32]: 8 µg/mL
- MIC [33]: 8 µg/mL
- MIC [34]: 4 µg/mL
- MIC [35]: 8 µg/mL
- MIC [36]: 128 µg/mL
- MIC [37]: 4 µg/mL
- MIC [38]: 4 µg/mL
- Activity [39]: Active
- Activity [40]: Active
- Activity [41]: Active
- Activity [42]: Active

Compound: CCCCCCCC[N+](C)(C)CC(=O)Nc1ccc(C(=O)/C=C/c2ccc(F)cc2F)cc1.[Cl-]
- MIC [1]: 2 µg/mL
- MIC [2]: 2 µg/mL
- MIC [3]: 4 µg/mL
- MIC [4]: 4 µg/mL
- HC50 at 1 h [5]: 54 µg/mL
- MIC [6]: 1 µg/mL
- MIC [7]: 1 µg/mL
- MIC [8]: 0.5 µg/mL
- MIC [9]: 8 µg/mL
- MIC [10]: 4 µg/mL
- MIC [11]: 0.5 µg/mL
- MIC [12]: 1 µg/mL
- MIC [13]: 4 µg/mL
- MIC [14]: 2 µg/mL
- MIC [15]: 4 µg/mL
- MIC [16]: 8 µg/mL
- MIC [17]: 8 µg/mL
- MIC [18]: 8 µg/mL
- MIC [19]: 4 µg/mL
- MIC [20]: 4 µg/mL
- MIC [21]: 16 µg/mL
- MIC [22]: 8 µg/mL
- MIC [23]: 4 µg/mL
- MIC [24]: 8 µg/mL
- MIC [25]: 8 µg/mL
- MIC [26]: 8 µg/mL
- MIC [27]: 4 µg/mL
- MIC [28]: 4 µg/mL
- MIC [29]: 2 µg/mL
- MIC [30]: 4 µg/mL
- MIC [31]: 8 µg/mL
- MIC [32]: 4 µg/mL
- MIC [33]: 4 µg/mL
- MIC [34]: 4 µg/mL
- MIC [35]: 4 µg/mL
- MIC [36]: 16 µg/mL
- MIC [37]: 4 µg/mL
- MIC [38]: 2 µg/mL
- Activity [39]: Active
- Activity [40]: Active
- Activity [41]: Active
- Activity [42]: Active
